# Compound activity deposited in PubChem BioAssay by several laboratories.
# ABCB1 inh: ABCB1 efflux pump inhibitors, primary screen, cell-based, multiplex, flow cytometry, ABCG2 counter-screen. ATP-dependent translocase ABCB1 (Homo sapiens), P08183. CCRF-Adr cells, JC-1 efflux. inhibition, % at 6.6 µM. 190,000 compounds, 0.067% hits. AID 1326, 2008; in the data active means inhibition above about 40%;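 further: 0% = vehicle and 100% = reference inhibitor; higher value means more JC-1 retained so stronger ABCB1 efflux block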
# Target sequence (P08183 whole entry, looked up): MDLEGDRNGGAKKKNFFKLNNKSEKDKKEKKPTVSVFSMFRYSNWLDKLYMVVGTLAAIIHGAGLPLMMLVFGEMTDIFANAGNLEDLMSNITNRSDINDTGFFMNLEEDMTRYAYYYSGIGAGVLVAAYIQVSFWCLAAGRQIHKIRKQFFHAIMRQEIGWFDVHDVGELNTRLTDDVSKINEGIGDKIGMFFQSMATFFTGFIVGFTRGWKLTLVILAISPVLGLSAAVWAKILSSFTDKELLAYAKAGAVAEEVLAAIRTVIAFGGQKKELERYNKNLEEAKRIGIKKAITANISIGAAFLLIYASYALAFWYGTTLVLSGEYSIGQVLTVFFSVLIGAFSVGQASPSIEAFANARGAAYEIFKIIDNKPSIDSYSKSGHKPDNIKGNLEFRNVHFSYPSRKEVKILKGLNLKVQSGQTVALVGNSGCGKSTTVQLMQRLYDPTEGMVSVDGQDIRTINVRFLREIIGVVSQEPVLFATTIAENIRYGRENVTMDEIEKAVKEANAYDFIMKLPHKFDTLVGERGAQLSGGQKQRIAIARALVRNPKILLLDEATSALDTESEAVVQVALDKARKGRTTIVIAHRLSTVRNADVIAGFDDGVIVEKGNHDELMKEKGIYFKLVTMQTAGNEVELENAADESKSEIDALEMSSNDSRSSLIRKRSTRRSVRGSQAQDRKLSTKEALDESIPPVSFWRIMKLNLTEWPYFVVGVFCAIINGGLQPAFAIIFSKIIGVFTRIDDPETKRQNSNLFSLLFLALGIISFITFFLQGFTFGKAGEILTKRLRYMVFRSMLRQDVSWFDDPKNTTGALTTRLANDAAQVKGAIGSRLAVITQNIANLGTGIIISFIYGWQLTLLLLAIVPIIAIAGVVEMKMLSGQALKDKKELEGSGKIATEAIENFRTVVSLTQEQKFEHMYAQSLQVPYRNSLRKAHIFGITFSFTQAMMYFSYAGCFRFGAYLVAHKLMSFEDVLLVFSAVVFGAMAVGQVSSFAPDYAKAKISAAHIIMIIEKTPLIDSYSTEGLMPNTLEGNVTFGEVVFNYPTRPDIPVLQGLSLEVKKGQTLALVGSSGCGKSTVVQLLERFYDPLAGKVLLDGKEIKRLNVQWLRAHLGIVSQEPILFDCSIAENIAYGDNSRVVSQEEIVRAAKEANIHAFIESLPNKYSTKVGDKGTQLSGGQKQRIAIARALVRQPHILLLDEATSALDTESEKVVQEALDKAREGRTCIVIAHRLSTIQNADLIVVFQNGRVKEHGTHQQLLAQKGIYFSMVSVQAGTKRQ
# Diaph inh CS: diaphorase inhibitors and chemical oxidizers, primary screen, counter-screen for diaphorase-coupled primary assays, biochemical, uHTS, resorufin fluorescence. diaphorase resazurin-to-resorufin fluorescence, NADH, 16 min; bacterial (C. kluyveri) enzyme, not human. inhibition, % at 20 µM. 190,000 compounds, 0.69% hits;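 active means primary screen inhibition at 20 µM above a set limit, cut at about 50% in these data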;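 further: plate controls were DMSO with full reaction for no effect and wells lacking NADH for full effect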
#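 Test system: diaphorase enzyme from Clostridium kluyveri; amount: diaphorase at 0.14 U/mL in enzyme working solution; detection: fluorescence of resorufin formed from resazurin, Ex 544/Em 590 nm; times: reaction incubation of 16 min at room temperature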
# p47phox inh: p47phox/p22phox peptide binding inhibitors, primary screen, biochemical, uHTS, NADPH oxidase regulatory subunit. 220,000 compounds, 0.53% hits. AID 1274, 2008. Neutrophil cytosol factor 1 (Homo sapiens), P14598. fluorescence polarization, 2 h. inhibition, % at 24.7 µM;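 active means inhibition above about 30%, limit read from the data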;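 further: 0% = p47phox with labelled peptide and 100% = labelled peptide alone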
# HMGR II inh: inhibitors of E. faecalis class II HMGR, primary screen, biochemical, Enterococcus faecalis; HMG-CoA reductase (Enterococcus faecalis, mvaE); purified E. faecalis HMGR, NADPH absorbance 340 nm kinetic; inhibition, % at 10 µM; 190,000 compounds, 0.41% hits; AID 1066, 2008;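 active means inhibition above a set limit, the median over all tested compounds plus 3 SD, cut at about 9.5% in these data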;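 further: enzyme runs in reverse so mevalonate oxidation gives rising NADPH absorbance; 0% = complete reaction with DMSO and 100% = background rate lacking mevalonate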
# Diaphorase act: compounds boosting diaphorase resazurin reduction – biochemical, uHTS, resorufin fluorescence, counter-screen for diaphorase-coupled primary assays, primary screen; Diaphorase/resazurin coupled assay, 16 min; active compounds read high; 1 = vehicle wells, 0 = NADH-free wells; activation factor at 20 µM; 190,000 compounds, 0.005% hits; AID 1229, 2008;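 active means diaphorase activity raised at least twofold by the compound at 20 µM; inactive means activation factor below 2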
#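 Test system: Clostridium kluyveri diaphorase, purified enzyme; input: enzyme 0.07 U/mL final; buffer or medium: 50 mM HEPES pH 7.4 with 4.542 mM MgCl2, 0.005% Tween 20; also added: 0.114 mM NADH and 0.1 mM resazurin, final amounts; schedule: 16 min enzyme reaction, ambient temperature; technique: fluorescence of resorufin, 544 nm excitation, 590 nm emission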
# ABCG2 inh: ABCG2 efflux pump inhibitors, primary screen, multiplex with ABCB1, IgMXP3 cells, flow cytometry; AID 1325, 2008; inhibition, % at 6.6 µM; 190,000 compounds, 0.1% hits; Broad substrate specificity ATP-binding cassette transporter ABCG2 (Homo sapiens), Q9UNQ0; JC-1 efflux;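 active means inhibition above 80%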;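 further: 0% = DMSO and 100% = nicardipine control wells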
#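 Test system: IgMXP3 cells (ABCG2) mixed with DDAO far-red-labelled CCRF-Adr cells (ABCB1). Reagent: JC-1 transporter substrate. Compound dosing: single test compound dose, 6.6 µM final. Times: 10 min compound exposure, 25 °C. Detection: flow cytometry of retained JC-1 fluorescence. Read-out basis: efflux inhibition in percent versus controls. Controls: nicardipine and DMSO wells.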
# Numbers without * were called inactive; · = no result shown. Sampled rows, rich in hits. Any-hit rate of the full collection: about 1.6%.
SMILES,ABCB1 inh,Diaph inh CS,p47phox inh,HMGR II inh,Diaphorase act,ABCG2 inh
O=S(=O)(c1ccc(-c2nnc(SCc3ccccc3)o2)cc1)N1CCCC1,1,14,42*,0,0.9,4
Cc1ccc2c(c1)/C(=N/N1C(=O)c3ccccc3C1=O)C(=O)N2,1,24,3,-2,0.8,16
Cn1c(OCc2cccnc2)nc2c1c(=O)n(Cc1ccc(Br)cc1)c(=O)n2C,2,18,-6,14*,0.8,7
Nn1c(SCC(=O)Nc2ccc3c(c2)OCO3)nncc1=O,0,17,·,9.7*,0.8,4
Cc1occc1-c1nnc(SCC(=O)Nc2ccccc2)n1CCc1ccccc1,1,18,-7,-3,0.8,5
CN(c1ccccc1)S(=O)(=O)c1cccc(NS(=O)(=O)c2ccc(/C=C/C(=O)O)cc2)c1,0,59*,-17,-1,0.4,0
Cc1ccnc(SCCn2c(N3CC(C)CC(C)C3)nc3c2c(=O)n(C)c(=O)n3C)n1 (stereo unspecified),2,51*,-3,-9,0.5,4
CCc1cc(C(=O)N2CCc3c([nH]c4ccccc34)C2c2ccc(OC)cc2F)no1 (stereo unspecified),0,19,-24,3,0.8,32
CCC(=O)Nc1ccc2c(c1)nc(CN1CCCCC1)n2C,0,14,-13,15*,0.9,1
COC(=O)c1ccccc1NC(=O)Oc1ccc(F)cc1,0,4,-8,-6,1,2
O=C(N/N=C\c1ccc(-c2ccccc2[N+](=O)[O-])o1)C1COc2ccccc2O1 (stereo unspecified),0,39,-19,-3,0.6,7
COc1cc(/C=C(\C#N)c2nc3ccc(C)cc3[nH]2)cc([N+](=O)[O-])c1O,-1,98*,-78,-3,0,-1
CCOC(=O)C(CC)n1cnc2c(nnn2-c2ccc(OC)cc2)c1=O (stereo unspecified),1,10,-11,27*,0.9,18
COCC(=O)N(C)c1nnc(-c2ccc([N+](=O)[O-])cc2)s1,0,4,35*,-7,1,2
O=S(=O)(c1cccc2cccnc12)N1CCOCC1,0,2,11,-6,1,1
Cc1ccc(C)c(OCCCC(C)(C)C(=O)O)c1,0,15,1,9.6*,0.8,-1
Cc1cc(/C=C\c2nc(O)c([N+](=O)[O-])c(=O)[nH]2)c(C)n1-c1ccccc1,1,30,-12,-8,0.7,3
CCOc1ccc(S(=O)(=O)N(CC(=O)Nc2cc(C)on2)Cc2ccccc2Cl)cc1,1,30,-14,-3,0.7,6
O=[N+]([O-])c1ccc(O)c2ncccc12,0,30,-2,-6,0.7,2
CCCCN(C(=O)CN1CC(C)OC(C)C1)c1c(N)n(CC(C)C)c(=O)[nH]c1=O (stereo unspecified),0,-9,-6,-12,1.1,-2
CC(=O)Nc1ccc(OCC(O)Cn2c(C(C)C)nc3ccccc32)cc1 (stereo unspecified),0,-1,0,11*,1,0
COCCN(C(=S)Nc1ccccc1C)C(C)c1cccnc1 (stereo unspecified),0,3,-13,1,1,-1
Cc1[nH][nH]c(=O)c1C(c1ccc(-c2cccc(C(=O)O)c2)o1)c1c(C)[nH][nH]c1=O,1,26,-11,-4,0.7,1
CC(=O)CSc1nnc(-c2cnccn2)n1-c1ccccc1,0,12,40*,-7,0.9,1
CCOC(=O)/C(C#N)=C\N(C)C,0,8,40*,-13,0.9,2
SMILES,ABCB1 inh,Diaph inh CS,p47phox inh,HMGR II inh,Diaphorase act,ABCG2 inh
CC(=O)C1=C(c2ccccc2)NC(=O)NC1c1ccc(O)c(O)c1 (stereo unspecified),0,54*,0,-6,0.5,0
Cn1c(SCC(=O)N2CCOCC2)nc2sc3c(c2c1=O)CCCC3,2,20,4,-4,0.8,3
C#CCOCCOCCOCCNc1nc(N2CCN(C(=O)[C@H](Cc3ccc(O)cc3)n3cc([C@@H](N)C(C)CC)nn3)CC2)nc(N2CCN(C(=O)[C@H](Cc3cc4ccccc4[nH]3)n3cc([C@@H](N)Cc4ccc(O)cc4)nn3)CC2)n1 (stereo partly specified),·,·,33*,·,·,·
Nc1nncn1C(=O)c1cccs1,-1,5,2,-3,1,0
O=C1C2=C(SCCS2)C(=O)N1CCCO,0,-5,72*,1,1.1,1
COc1cccc(-n2c(-c3ccc4[nH]c(C)c(C)c4c3)n[nH]c2=S)c1,-1,27,-2,-2,0.7,-12
Cc1cccc(Nc2ccccc2C(=O)OCC(=O)N(C)C2CCS(=O)(=O)C2)c1C (stereo unspecified),0,21,1,2,0.8,1
C#CC[N+](C)(C)CC#Cc1ccccc1,1,-5,2,-5,1.1,1
CSc1nnc(C)c(=O)n1COC(=O)COc1ccc(Cl)cc1,0,18,4,-3,0.8,1
CC(C)N(C)C(=O)c1ccc(OC2CCN(CCc3ccccc3)CC2)cc1,0,5,-42,-2,0.9,-2
CCO[C@@H]1OC(C(=O)N2CCN(Cc3ccc4c(c3)OCO4)CC2)=C[C@H](c2csc3ccccc23)[C@H]1CCCO,2,27,·,-3,0.7,3
CC(=O)NC1=C(NC2CCS(=O)(=O)C2)C(=O)c2ccccc2C1=O (stereo unspecified),1,39,3,-14,0.6,8
COc1ccc(C/C(C)=N/NS(=O)(=O)c2ccc(Br)cc2)cc1,3,-4,-1,15*,1,4
N=c1c2c(-c3ccccc3)c(-c3ccccc3)n(Cc3ccco3)c2ncn1CCCn1ccnc1,0,-13,6,-2,1.1,0
O=C(Cn1cc2c(n1)CCCC2)NCc1cccs1,-3,20,-8,-9,0.8,-4
Cc1ccc(NC2=C/C(=N\S(=O)(=O)c3cccs3)c3ccccc3C2=O)c(C)c1,4,20,-6,9,0.8,1
CNc1ccc(Br)cc(C(=O)/C=C/c2ccc(Cl)cc2Cl)c1=O,2,85*,-47,-1,0.2,3
CCOc1cc(CNCCc2ccc(S(N)(=O)=O)cc2)cc(Cl)c1OCc1ccccc1,1,6,79*,-2,0.9,6
COC(=O)c1ccc(-c2ccc(C(c3c(C)[nH][nH]c3=O)c3c(C)[nH][nH]c3=O)o2)cc1,-1,68*,-11,-7,0.3,-2
O=[N+]([O-])c1cc(/C=N/n2c(-c3ccncc3)n[nH]c2=S)ccc1Cl,0,53*,-5,2,0.5,1
